Values after ≈ are worked out from the molar mass of the structure shown.
Tests used:
[1] = Metabolic stability in human liver microsomes assessed as intrinsic clearance incubated for 30 mins in presence of NADPH measured per mg protein; format: ADME, Microsome; conditions: for microsomal CLint: liver microsomes, read-out: CLH
How it was run: (§1)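 Compound incubated with human or rat hepatic microsomes plus NADPH at 37 °C for 30 min. Intrinsic clearance expressed as μL/min/mg protein.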

[2] = Metabolic stability in rat liver microsomes assessed as intrinsic clearance incubated for 30 mins in presence of NADPH measured per mg protein; format: ADME, Microsome; conditions: for microsomal CLint: liver microsomes, read-out: CLH; for CLH: microsomes, 0.5 h; how it was run: as §1
[3] = Glutathione reactivity assessed as dansylatedGSH-compound conjugate formation in presence of human liver microsomes by fluorescence detector based HPLC analysis; format: physicochemical
How it was run: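 Reactive metabolite trapping: compound incubated with dansylated glutathione and human liver microsomes. dGSH-conjugate quantified by HPLC with fluorescence detection and reported in μmol/L.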

[4] = Plasma concentration in cynomolgus monkey at 5 mg/kg, po measured after 2 hrs of administration; format: ADME, organism-based, Macaca fascicularis
How it was run: (§2)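 Cynomolgus monkeys (n=2) dosed orally. Blood and brain collected 2 h after dosing. Plasma (ng/mL) and striatum (ng/g) concentrations measured and the striatum/plasma ratio taken per animal and as the mean. Brain free concentration derived using protein binding ratio.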

[5] = Drug uptake in cynomolgus monkey striatum at 5 mg/kg, po measured after 2 hrs of administration; format: ADME, organism-based, Macaca fascicularis; conditions: read-out: Drug uptake; how it was run: as §2
[6] = Ratio of drug level in cynomolgus monkey striatum to plasma at 5 mg/kg, po measured after 2 hrs of administration
[7] = Plasma concentration in mouse at 2 mg/kg, po; format: ADME, organism-based; conditions: in vivo
How it was run: (§3)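 Mouse PK after a single oral dose (2 mg/kg; 10 mg/kg where marked). Plasma concentration given in ng/mL and brain concentration in ng/g tissue. Brain/plasma ratio computed from these. Values given as mean ± spread.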

[8] = Ratio of drug concentration in brain to plasma in mouse at 2 mg/kg, po; format: ADME, organism-based; conditions: read-out: BPR; how it was run: as §3
[9] = Drug concentration in mouse brain at 2 mg/kg, po measured per gm of tissue; format: ADME, organism-based; conditions: in vivo; how it was run: as §3
[10] = Plasma concentration in mouse at 10 mg/kg, po; format: ADME, organism-based; conditions: in vivo; how it was run: as §3
[11] = Solubility of the compound at pH 1.2; format: physicochemical; conditions: buffer
[12] = Solubility of the compound at pH 7.4; format: physicochemical; conditions: buffer
[13] = Half life in mouse; format: ADME, organism-based; conditions: in vivo
[14] = Clearance in mouse; format: ADME, organism-based; conditions: in vivo
[15] = Drug concentration in mouse brain at 10 mg/kg, po measured per gm of tissue; format: ADME, organism-based; conditions: in vivo; how it was run: as §3
[16] = Ratio of drug concentration in brain to plasma in mouse at 10 mg/kg, po; format: ADME, organism-based; conditions: read-out: BPR; how it was run: as §3

Row | SMILES | microsomal CLint [1] [µL/min/mg] | microsomal CLint [2] [µL/min/mg] | Drug metabolism [3] [µmol/mL] | further results
1 | O=S(=O)(CC(F)(F)F)Nc1ccc(-c2cc(F)ccc2N2CCCCC2)nn1 | 0.569 | 0.265 | 0 | 
2 | CCS(=O)(=O)Nc1ccc(-c2cc(F)ccc2N2CCCCC2)nn1 | 0.156 | < 0.05 | 0 | 
3 | COCCCS(=O)(=O)Nc1ccc(-c2cc(F)ccc2N2CCCCC2)nn1 |  |  | 0 | CLH ([1]; microsomes, 0.5 h): 0.026 µL/min/mg; CLH [2]: 0.045 µL/min/mg
4 | O=C(O)c1cc(-c2ccc(Cl)c(OC3CC3)c2)ncn1 |  |  |  | concentration at 2 h [4]: 15600 ng/mL; concentration at 2 h [5]: 64.8 ng/g; Kp at 2 h [6]: 0.004
5 | Cc1ccc(S(=O)(=O)Nc2ccc(-c3c(F)cccc3N3CCCCC3)nn2)cc1 | 0.478 | 0.339 | 0.000637 | Cp [7]: 284 ng/mL; Kp [8]: 0.28; Ct [9]: 79 ng/g
6 | CC(C)CS(=O)(=O)Nc1ccc(-c2cc(F)ccc2N2CCCCC2)nn1 | 0.375 | 0.483 | 0.00011 | 
7 | CCCS(=O)(=O)Nc1ccc(-c2cc(F)ccc2N2CCCCC2)nn1 | 0.179 | 0.168 | 0 | 
8 | O=S(=O)(CC1CCCCO1)Nc1ccc(-c2cc(F)ccc2N2CCCCC2)nn1 (stereo unspecified) | 0.139 | 0.435 | 0 | 
9 | COCCS(=O)(=O)Nc1ccc(-c2cc(F)ccc2N2CCCCC2)nn1 | 0.179 |  | 0 | CLH [2]: 0.05 µL/min/mg
10 | Cc1ccc(S(=O)(=O)Nc2ccc(-c3cccc(F)c3N3CCCCC3)nn2)cc1 | 0.178 | 0.518 | 0.000146 | 
11 | Cc1ccc(S(=O)(=O)Nc2ccc(-c3ccccc3N3CCCCC3)nn2)cc1 | 1.07 | 0.395 | 0.000852 | Cp [10]: 808 ng/mL; solubility [11]: 163 µg/mL (≈ 399 µM); solubility [12]: < 1 µg/mL; half-life [13]: 18 min; clearance [14]: 67 mL/min/kg; Ct [15]: 230 ng/g; Kp [16]: 0.28
12 | O=S(=O)(CC1CCCC1)Nc1ccc(-c2cc(F)ccc2N2CCCCC2)nn1 | 0.703 | 1.6 | 0.00049 | 
